Reference: ChEMBL document CHEMBL1136810, “Design and synthesis of plasmepsin I and plasmepsin II inhibitors with activity in Plasmodium falciparum-infected cultured human erythrocytes” (J Med Chem, 2003)

Tests used:
Plasmepsin II = Plasmepsin II (Plasmodium falciparum, UniProt P46925); test: Binding affinity for Plasmodium falciparum plasmepsin-2.
Summary of the method: (§1)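 Fluorogenic protease assay in 100 mM sodium acetate pH 4.5 with 10% glycerol and 0.01% Tween 20. Pro-Plm II at 3 nM had its pro-sequence removed by 40 min preincubation at room temperature. Plm I was matched to similar activity. Pro-cathepsin D at 50 ng/mL was activated 20 min at 37 °C. Inhibitors in DMSO (1% final) were added before 3 μM DABCYL/EDANS peptide substrate. Fluorescence rise was read over 10 min. IC50 came from a competitive-isotherm fit and was converted to Ki using Km.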

Cathepsin D = Cathepsin D (Homo sapiens, UniProt P07339); test: In vitro binding affinity for human cathepsin D.; summary of the method: as §1
Cathepsin D, sequence (P07339 65-162 limits assumed): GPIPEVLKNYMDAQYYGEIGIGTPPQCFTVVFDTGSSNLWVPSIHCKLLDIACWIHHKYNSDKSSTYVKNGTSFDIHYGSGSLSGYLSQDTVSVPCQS
Cathepsin D, sequence (P07339 169-412 limits assumed): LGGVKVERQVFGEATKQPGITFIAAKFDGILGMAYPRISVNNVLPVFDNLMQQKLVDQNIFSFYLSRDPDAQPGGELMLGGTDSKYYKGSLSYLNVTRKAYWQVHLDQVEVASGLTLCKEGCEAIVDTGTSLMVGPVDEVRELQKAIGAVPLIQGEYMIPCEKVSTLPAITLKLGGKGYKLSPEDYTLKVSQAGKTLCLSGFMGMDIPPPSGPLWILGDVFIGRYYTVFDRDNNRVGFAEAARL

Plasmepsin I = Plasmepsin I (Plasmodium falciparum, UniProt P39898); test: Binding affinity for Plasmodium falciparum plasmepsin-1.; summary of the method: as §1
Plasmepsin I, sequence (P39898 whole entry): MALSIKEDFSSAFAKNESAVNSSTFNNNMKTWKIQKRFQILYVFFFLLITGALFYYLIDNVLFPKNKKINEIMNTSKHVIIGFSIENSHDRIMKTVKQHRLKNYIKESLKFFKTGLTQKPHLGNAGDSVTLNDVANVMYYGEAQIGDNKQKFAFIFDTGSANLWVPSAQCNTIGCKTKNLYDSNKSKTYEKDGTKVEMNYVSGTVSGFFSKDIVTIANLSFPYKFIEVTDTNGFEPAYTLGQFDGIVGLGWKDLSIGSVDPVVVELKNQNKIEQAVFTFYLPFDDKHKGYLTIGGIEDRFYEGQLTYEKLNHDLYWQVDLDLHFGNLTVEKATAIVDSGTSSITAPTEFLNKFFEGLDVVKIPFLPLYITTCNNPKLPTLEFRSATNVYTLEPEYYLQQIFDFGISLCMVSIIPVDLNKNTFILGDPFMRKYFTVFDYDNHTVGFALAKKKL

Plasmodium falciparum [1] = test: Percent inhibition of Plasmodium falciparum in red blood cells at 5 uM; format: functional
Plasmodium falciparum [2] = test: Percent inhibition against Plasmodium falciparum infected red blood cells at 5 uM; format: functional
Plasmodium falciparum [3] = test: Percent inhibition of Plasmodium falciparum in erythrocytes at 5 uM; format: functional
Caco-2 = test: Permeability in Caco-2 cells was determined; format: functional, cell-based; conditions: Homo sapiens
Plasmodium falciparum [4] = test: Effective dose against Plasmodium falciparum in red blood cells; format: functional; conditions: read-out: ED50 (the source's name)

Plasmepsin II, sequence (P46925 whole entry): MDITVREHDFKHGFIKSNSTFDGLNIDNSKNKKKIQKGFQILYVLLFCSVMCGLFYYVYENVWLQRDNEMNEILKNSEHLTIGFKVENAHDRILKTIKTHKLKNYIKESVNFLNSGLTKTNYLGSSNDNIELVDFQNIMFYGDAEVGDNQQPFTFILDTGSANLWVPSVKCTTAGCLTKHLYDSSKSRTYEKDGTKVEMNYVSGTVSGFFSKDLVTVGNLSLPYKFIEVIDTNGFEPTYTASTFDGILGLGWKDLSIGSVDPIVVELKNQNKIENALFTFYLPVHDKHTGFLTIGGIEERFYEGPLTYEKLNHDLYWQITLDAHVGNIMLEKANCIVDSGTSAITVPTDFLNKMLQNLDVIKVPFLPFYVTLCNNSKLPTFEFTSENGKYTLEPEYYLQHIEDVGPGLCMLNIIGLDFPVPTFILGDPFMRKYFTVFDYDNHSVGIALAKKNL

SMILES	Ki (Plasmepsin II) [nM]	Ki (Cathepsin D) [nM]	Ki (Plasmepsin I) [nM]	further results
Cc1ccc(-c2cccc(C[C@H](NC[C@H](O)[C@H](Cc3ccccc3)NC(=O)[C@@H](NC(=O)c3ccccn3)C(C)C)C(N)=O)c2)cc1	930	1900	1100	
CC(C)[C@H](NC(=O)c1ccccn1)C(=O)N[C@@H](Cc1ccccc1)[C@@H](O)CN[C@@H](Cc1ccccc1)C(N)=O		> 2800		
CCCCNC(=O)C[C@H](O)[C@H](CC(C)C)NC(=O)[C@@H](NC(=O)Cc1ccc2ccccc2c1)C(C)CC (stereo partly drawn)	50	320		
COc1ccccc1-c1ccc(C[C@H](NC[C@H](O)[C@H](Cc2ccccc2)NC(=O)[C@@H](NC(=O)c2ccccn2)C(C)C)C(N)=O)cc1	379		437	
CC(C)[C@H](NC(=O)c1ccccn1)C(=O)N[C@@H](Cc1ccccc1)[C@@H](O)CN[C@@H](Cc1cccc(OS(=O)(=O)C(F)(F)F)c1)C(N)=O	> 2000	1700	469	
COc1ccccc1-c1cccc(C[C@H](NC[C@H](O)[C@H](Cc2ccccc2)NC(=O)[C@@H](NC(=O)c2ccccn2)C(C)C)C(N)=O)c1	1430	> 2000	1300	
CC(C)[C@H](NC(=O)c1ccccn1)C(=O)N[C@@H](Cc1ccccc1)[C@@H](O)CN1C(=O)NC(=O)[C@@H]1Cc1ccc(-c2ccccc2)cc1	928	> 2000	2050	
CC(C)[C@H](NC(=O)c1ccccn1)C(=O)N[C@@H](Cc1ccccc1)[C@@H](O)CN[C@H](C(N)=O)c1ccccc1	> 2000	> 2000	> 2000	
CC(C)[C@H](NC(=O)c1ccccn1)C(=O)N[C@@H](Cc1ccccc1)[C@@H](O)CN[C@@H](Cc1cccc(-c2cccc(N)c2)c1)C(N)=O	129	> 2000	530	inhibition at 5 µM (Plasmodium falciparum [1]): 69%
CC(C)[C@H](NC(=O)c1ccccn1)C(=O)N[C@@H](Cc1ccccc1)[C@@H](O)CN[C@@H](Cc1ccc(Br)cc1)C(N)=O	540	> 2000	98	inhibition at 5 µM (Plasmodium falciparum [2]): 35%
CC(C)[C@H](NC(=O)c1ccccn1)C(=O)N[C@@H](Cc1ccccc1)[C@@H](O)CN[C@@H](Cc1cccc(-c2ccccc2)c1)C(N)=O	579	1600	1000	
CC(C)[C@H](NC(=O)c1ccccn1)C(=O)N[C@@H](Cc1ccccc1)[C@@H](O)CN[C@@H](C)C(N)=O	> 2000	> 2000	> 2000	
CC(C)C[C@H](NC(=O)[C@H](C)NC(=O)C[C@H](O)[C@H](Cc1ccccc1)NC(=O)[C@@H](NC(=O)c1ccccn1)C(C)C)C(N)=O	0.56			
CC(C)C[C@H](NC[C@H](O)[C@H](Cc1ccccc1)NC(=O)[C@@H](NC(=O)c1ccccn1)C(C)C)C(N)=O		> 2800		
CC(C)C[C@H](NC[C@H](O)[C@H](Cc1ccccc1)NC(=O)c1ccccn1)C(N)=O	> 2000	> 2000	> 2000	
CC(C)[C@H](NC(=O)c1ccccn1)C(=O)N[C@@H](Cc1ccccc1)[C@@H](O)CN[C@@H](Cc1ccc(-c2cccc(N)c2)cc1)C(N)=O	150		63	inhibition at 5 µM (Plasmodium falciparum [3]): 77%
CC(C)[C@H](NC(=O)c1ccccn1)C(=O)N[C@@H](Cc1ccccc1)[C@@H](O)CN1C(=O)NC(=O)[C@@H]1Cc1ccc(Br)cc1	1900	> 2000	> 2000	
CC(C)[C@H](NC(=O)c1ccccn1)C(=O)N[C@@H](Cc1ccccc1)[C@@H](O)CN[C@@H](Cc1ccc(-c2ccccc2)cc1)C(N)=O	117	> 2000	68	Papp (Caco-2): 10.3 ×10⁻⁶ cm/s
CC(C)[C@H](NC(=O)c1ccccn1)C(=O)N[C@@H](Cc1ccccc1)[C@@H](O)CN[C@H](Cc1ccccc1)C(N)=O		> 2000		
Cc1ccc(-c2ccc(C[C@H](NC[C@H](O)[C@H](Cc3ccccc3)NC(=O)[C@@H](NC(=O)c3ccccn3)C(C)C)C(N)=O)cc2)cc1	121		115	EC50 (Plasmodium falciparum [4]): 1600 nM
